According to ChEMBL document CHEMBL3272068, “Synthesis and biological activities of some N4-substituted 4-aminopyrazolo(3,4-d)pyrimidines” (J Med Chem, 1976):

Experiments:
[1] = Antiproliferative activity against human Nc37 cells assessed as cell viability at 0.1 mM after 72 hrs by trypan blue dye based hemocytometer analysis relative to control; parameters: species or system NC-37; details: read-out: Activity
In short: (§1)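 Nc 37 (normal donor buffy coat), RPMI 6410 (myeloblastic leukemia) and murine L1210 cells. Compound dissolved in Me2SO, held at 37° overnight for sterilization, diluted in RPMI 1640 + 10% fetal calf serum to final 10⁻⁴ M with 0.5% Me2SO. Unagitated tubes seeded at 2–5 × 10⁵ cells/ml from log-phase stocks. Trypan blue (0.05%) hemocytometer counts every 24 h. Viable density versus control at 72 h banded into rating categories.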

[2] = Antiproliferative activity against human RPMI6410 cells assessed as cell viability at 0.1 mM after 72 hrs by trypan blue dye based hemocytometer analysis relative to control; format: functional; details: RPMI 6410, 72 h, read-out: Activity; in short: as §1
[3] = system: L1210; experiment: Antiproliferative activity against mouse L1210 cells assessed as cell viability at 0.1 mM after 72 hrs by trypan blue dye based hemocytometer analysis relative to control; format: functional; details: L1210, 72 h, read-out: Activity; in short: as §1
[4] = Antiproliferative activity against human RPMI6410 cells assessed as growth inhibition at 0.1 mM; format: functional; details: RPMI 6410; in short: as §1

Structure (SMILES)	viability at 72 h, 100 µM [1] [%]	viability at 100 µM [2] [%]	viability at 100 µM [3] [%]	inhibition at 100 µM [4] [%]
O=C(Nc1cccc(Cl)c1)Nc1ncnc2[nH]ncc12	0	0	0	–
C[C@@H](O)[C@H](NC(=O)Nc1ncnc2[nH]ncc12)C(=O)O	30	30	30	–
O=C(Nc1ccccc1Cl)Nc1ncnc2[nH]ncc12	90	80	60	–
CCNc1ncnc2[nH]ncc12	90	90	60	–
CCCCNC(=O)Nc1ncnc2[nH]cnc12	–	–	–	70
CCOCCNC(=O)Nc1ncnc2[nH]ncc12	80	30	80	–
CC(C)CCNc1ncnc2[nH]ncc12	0	30	0	–
O=C(NCCCCc1ccccc1)Nc1ncnc2[nH]ncc12	60	80	30	–
CCCCNC(=O)Nc1ncnc2[nH]ncc12	80	80	60	–
O=C(Nc1ccccc1F)Nc1ncnc2[nH]ncc12	90	60	60	–
CCCCCNC(=O)Nc1ncnc2[nH]ncc12	0	30	30	–
O=C(NCCCc1ccccc1)Nc1ncnc2[nH]ncc12	30	60	60	–
c1ccc(CNc2ncnc3[nH]ncc23)cc1	30	30	0	–
C=CCNc1ncnc2[nH]ncc12	60	30	60	–
CC(C)CCNC(=O)Nc1ncnc2[nH]ncc12	60	60	60	–
O=C(Nc1ccccc1)Nc1ncnc2[nH]ncc12	90	30	60	–
CCCCCNC(=O)Nc1ncnc2[nH]cnc12	–	–	–	70
CC(C)NC(=O)Nc1ncnc2[nH]ncc12	30	80	80	–
CC(C)Nc1ncnc2[nH]ncc12	30	60	90	–
CC(C)(C)CNC(=O)Nc1ncnc2[nH]ncc12	60	60	30	–
O=C(Nc1ncnc2[nH]ncc12)NC12CC3CC(CC(C3)C1)C2	30	30	0	–
C=CCNC(=O)Nc1ncnc2[nH]ncc12	30	90	0	–
CCCCCCCCNC(=O)Nc1ncnc2[nH]ncc12	0	0	0	–
C#CCNC(=O)Nc1ncnc2[nH]ncc12	90	30	60	–
CC(C)CNC(=O)Nc1ncnc2[nH]ncc12	60	60	60	–
CC(C)(C)NC(=O)Nc1ncnc2[nH]ncc12	60	60	30	–
CC(C)CCNC(=O)Nc1ncnc2[nH]cnc12	–	–	–	70
O=C(O)CNC(=O)Nc1ncnc2[nH]ncc12	90	60	80	–
O=C(Nc1ccc(Cl)cc1)Nc1ncnc2[nH]ncc12	30	30	30	–
